Screens deposited in PubChem by The Scripps Research Institute Molecular Screening Center.
TDP2 absorb: TDP2 (human) inhibition, absorbance primary screen; AID 720702; actives 0.34% (n = 370,000); inhibition, % at 12.8 µM; recombinant TDP2, T5PNP hydrolysis, p-nitrophenol absorbance 415 nm; O95551;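 active = inhibition above the mean of all tested compounds plus 3 SD, set per campaign, cut at about 25% in these data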;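 note: 0% = DMSO with enzyme and 100% = buffer with substrate but no TDP2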
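Incubation: 2 h at 37 °C; Test system: recombinant human TDP2; Quantity: enzyme 120 nM; Read-out basis: percent inhibition; Medium: 50 mM Tris-HCl pH 7.5 with Mg2+, KCl, DTT, BSA; Repeats: single replicate; Compound: 12.8 µM single point, 1% DMSO; Signal: epi absorbance; Reagent: 5 mM T5PNP chromogenic substrate; Benchmarks: no-enzyme high, DMSO-plus-enzyme low.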
UHRF1 MBD2 ctr: UHRF1 methyl-DNA binding inhibition | UHRF1 binding to methylated oligo, TR-FRET | inhibition, % at 4.4 µM | actives 0.75% (n = 370,000);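 note: UHRF1 SRA domain binding a hemimethylated CpG hairpin DNA probe; 0% = median of test compound wells and 100% = reference inhibitor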
Target sequence (Q96T88 whole entry, looked up, the tested form may be a part): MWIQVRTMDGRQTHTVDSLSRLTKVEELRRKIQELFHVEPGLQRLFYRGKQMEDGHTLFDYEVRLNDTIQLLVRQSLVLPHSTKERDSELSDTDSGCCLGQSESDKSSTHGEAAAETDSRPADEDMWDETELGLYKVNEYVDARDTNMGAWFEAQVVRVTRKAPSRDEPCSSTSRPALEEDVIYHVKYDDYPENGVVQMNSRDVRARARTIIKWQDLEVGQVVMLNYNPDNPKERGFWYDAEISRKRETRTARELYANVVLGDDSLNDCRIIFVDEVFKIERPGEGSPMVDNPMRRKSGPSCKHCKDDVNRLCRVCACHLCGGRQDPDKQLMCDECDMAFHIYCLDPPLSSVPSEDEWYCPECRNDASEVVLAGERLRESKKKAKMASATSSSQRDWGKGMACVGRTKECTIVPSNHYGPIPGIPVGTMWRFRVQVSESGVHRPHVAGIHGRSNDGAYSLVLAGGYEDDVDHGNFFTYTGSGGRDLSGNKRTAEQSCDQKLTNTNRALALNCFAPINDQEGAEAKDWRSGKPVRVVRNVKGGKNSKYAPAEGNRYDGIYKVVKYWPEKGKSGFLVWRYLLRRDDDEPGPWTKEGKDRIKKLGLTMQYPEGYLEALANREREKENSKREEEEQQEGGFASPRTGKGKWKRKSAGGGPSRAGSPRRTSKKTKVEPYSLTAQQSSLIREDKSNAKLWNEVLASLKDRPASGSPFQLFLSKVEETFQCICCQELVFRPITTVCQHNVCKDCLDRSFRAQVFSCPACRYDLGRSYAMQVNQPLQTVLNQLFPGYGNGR
LEDGF integ inh: blocks HIV-1 LEDGF/p75-dependent DNA integration. TR-FRET IN-LEDGF/p75 DNA integration, Eu/Cy5. inhibition, % at 3.7 µM. actives 0.64% (n = 370,000). AID 743269;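 active = inhibition above the screen-wide mean plus 3 SD, cut at about 13% in these data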;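 note: signal is the Cy5 over europium emission ratio at 671 and 618 nm; 0% = plate median of compound wells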
HCV core dimer: HCV core protein dimerization inhibition. TR-FRET GST/Flag-core106 dimerization, 1536-well. inhibition, % at 5 µM. actives 0.33% (n = 300,000);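 active = inhibition above the mean of all tested compounds plus 3 SD, set per screening campaign, cut at about 45% in these data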
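test system = GST/Flag-tagged HCV core106 proteins | probe or stimulus = Eu donor and XL665 acceptor anti-tag antibodies | times = compound-protein-antibody incubation 4 h at 22.5 °C | signal = TR-FRET, excitation 340 nm, emission 617 and 671 nm | measure = percent inhibition of core106 dimerization signal | controls = wells lacking GST-core106 and wells with excess unlabelled core106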
MBD2 inh: blocks human MBD2 binding to methylated DNA; Q9UBB5; TR-FRET, MBD2 binding to methylated oligonucleotide; inhibition, % at 4.4 µM; actives 0.31% (n = 370,000); AID 686964; in the data active = inhibition above about 13%
UHRF1 DNA bind: counter-screen for MBD2 inhibitors: human UHRF1 methylated DNA binding inhibitors; shares compounds with MBD2 inh; UHRF1 binding to methylated oligonucleotide, TR-FRET; inhibition, % at 4.4 µM; actives 25% (n = 1,000); AID 720530;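 note: UHRF1 SRA domain binding a labeled hemimethylated CpG hairpin DNA; 0% = vehicle only and 100% = reference inhibitor with vehicle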
MBD2 confirm: confirmation of human MBD2-DBD methylated oligonucleotide binding inhibitors | shares compounds with MBD2 inh | TR-FRET MBD2-DBD binding to methylated oligonucleotide | inhibition, % at 4.4 µM | actives 26% (n = 1,000); in the data active = inhibition above about 14%
Active calls of the source: *; / = no result shown. Sampled rows, rich in hits. Any-hit rate of the full collection: about 1.8%. Cut-off read from the data, not from the text of the source, unless noted: active = inhibition above about 21%; inactive = the rest.

SMILES | TDP2 absorb | UHRF1 MBD2 ctr | LEDGF integ inh | HCV core dimer | MBD2 inh | UHRF1 DNA bind | MBD2 confirm
CN(CCc1ccccn1)C(=O)CCc1nnc(CCCc2ccccc2)o1 | 0.0 | 1.1 | -0.3 | -1.6 | 2.6 | / | /
CC(C)(C)Nc1scc(-c2ccccc2)[n+]1-c1ccccc1 | 15.0 | 5.4 | 0.0 | -16.4 | 18.0* | 7.6 | 2.9
Cn1cccc1CC(=O)N/N=C/C=C/c1ccco1 | -11.7 | 52.7* | 47.6* | 38.4 | 22.8* | 26.2* | 24.2*
NS(=O)(=O)c1ccc(-c2c(-c3ccccc3)sc3ccccc23)cc1 | -4.0 | 21.6* | 1.9 | / | 13.7* | 9.6 | 3.8
CCN(CC)C(=S)NC(=O)c1ccc(F)cc1 | -11.4 | -1.4 | 1.8 | 5.1 | 26.7* | 2.9 | 4.0
O=C(OCc1cn(Cc2ccc(F)c(F)c2)nn1)N1CCOCC1 | 4.3 | 4.4 | 0.6 | / | -2.4 | / | /
CCOC(=O)C1=C(C)N(c2ccc(OC)cc2)C(=O)/C1=C\c1ccc(O)c(OCC)c1 | -5.2 | -7.3 | 4.8 | 2.8 | -8.0 | / | /
O=C(NC1CCCCN(Cc2ccc(Cl)cc2)C1=O)c1cccc(F)c1 (configuration not stated) | -9.8 | 7.6 | -1.3 | / | 1.7 | / | /
O=C(CNS(=O)(=O)c1ccc(Br)s1)N1CCN(c2ccccn2)CC1 | 7.3 | -1.3 | -0.7 | / | -0.3 | / | /
N#Cc1cccc(Cn2ccc3ccc(-c4ccc5ccn(Cc6ccccc6)c5c4)cc32)c1 | -0.4 | -0.3 | 6.8 | / | -0.7 | / | /
CN1CC=C(c2ccccc2)N(c2ccc(Br)cc2)C1=O | -0.1 | -0.8 | 0.8 | / | -1.1 | / | /
COc1ccc(-c2[nH]nc3oc(=O)cc(C)c23)cc1 | -7.6 | 20.4 | -2.0 | -2.8 | 14.5* | 2.9 | 1.4
NCc1cc2c3c(c1)CCCN3CCC2 | 8.5 | 16.0 | 1.4 | -2.0 | 18.3* | 17.1 | 15.3*
C#CCN(Cc1ccco1)C(=O)c1nnc2c3cc(OC)ccc3n(S(=O)(=O)c3ccc(OC)cc3)c2n1 | 0.7 | 1.2 | -2.9 | / | 26.2* | 6.4 | 20.0*
COCCNc1ncnc2c1ncn2[C@H]1CN(Cc2ccco2)C[C@@H](CO)O1 | 2.3 | 0.0 | -2.2 | / | 23.6* | 6.5 | 2.2
CCCC/C=C1/[C@H](c2ccccc2)N(C)C2=N[C@H](c3ccccc3)CC(=O)N21 | 0.1 | -0.4 | -4.0 | / | 3.2 | / | /
COc1ccc(-c2cc(C(=O)Nc3ccc(C)c(C)c3)no2)cc1 | -10.6 | 2.5 | 6.1 | -5.3 | -1.6 | / | /
COc1ccc(CNC(=O)c2cccc3c2C(=O)N(CC2CCCO2)C3)cc1 (configuration not stated) | -11.0 | 3.0 | 7.9 | -18.3 | 31.5* | 5.7 | 3.4
CCN(CC)CCNc1nc2cc(OC)c(OC)cc2c2nc(-c3ccccc3)nn12 | 4.7 | 38.1* | -4.5 | -0.7 | 31.3* | 33.5* | 25.1*
CC(=O)c1cccc(-c2ccc3c(c2)C(C)(Cc2ccccc2C#N)C(=O)N3)c1 (configuration not stated) | 6.0 | 1.8 | -5.0 | / | 3.4 | / | /
Cc1cc(C)c2c(N)c3cccc(C)c3nc2n1 | 4.5 | 29.0* | -4.3 | -10.5 | 25.0* | 37.6* | 40.9*
Cc1ccc(C)c(S(=O)(=O)Nc2ccc(O)c(C(=O)O)c2)c1 | 0.4 | 0.9 | -1.8 | 1.3 | 0.8 | / | /
CN(Cc1c(O)ccc2c1oc(=O)c1ccccc12)C1CCCCC1 | -12.3 | 19.3 | 6.2 | 13.4 | 20.0* | 2.0 | 9.6
COc1ccc(-c2ccc(=O)n(Cc3ccccc3)n2)cc1 | 7.2 | -1.9 | -0.9 | 1.1 | 0.4 | / | /
O=C1NC2c3c(Cl)sc(Cl)c3C(=O)C2O1 (configuration not stated) | 1.3 | 34.8* | 10.6 | / | 14.5* | 32.3* | 16.1*
